ChEMBL document CHEMBL5543124, “Lead Compound Development of SRC-3 Inhibitors with Improved Pharmacokinetic Properties and Anticancer Efficacy” (J Med Chem, 2024)
The source made the active and inactive calls. The calls are words filed in the database; no cut-off is given here.

Key:
[1] = Half life in CD-1 mouse at 10 mg/kg,po administration measured upto 48 hrs by LC-MS/MS analysis; format: ADME, organism-based; conditions: in vivo
In short: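 Oral gavage in ICR male mice (n = 3); dosing solution 1 mg/mL in 20% DMSO, 16% PEG, 4% dextrose in PBS. Tail-vein blood (10 μL) taken at 15, 30 min and 1, 2, 4, 8, 24, 48 h. Plasma quantified by LC-MS/MS against a 0.5–1000 ng/mL calibration; parameters from a non-compartmental extravascular model.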

[2] = Half life in CD-1 mouse at 1 mg/kg,iv administration measured upto 48 hrs by LC-MS/MS analysis; format: ADME, organism-based; conditions: in vivo
In short: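 Single intravenous bolus in ICR male mice (n = 3, 6 weeks); dosing solution 0.5 mg/mL in 20% DMSO, 16% PEG, 4% dextrose in PBS. Tail-vein blood (10 μL) taken at 2, 5, 15, 30 min and 1, 2, 4, 8, 24, 48 h. Plasma quantified by LC-MS/MS against a 0.5–1000 ng/mL calibration; parameters from non-compartmental analysis.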

[3] = Oral bioavailability in CD-1 mouse at 10 mg/kg administration measured upto 48 hrs by LC-MS/MS analysis; format: ADME, organism-based; conditions: in vivo
[4] = system: Prostate cancer organoid; assay: Antitumor activity against patient derived Prostate cancer PDX organoid assessed as reduction in organoid growth measured after 2 weeks; format: functional, tissue-based; conditions: Homo sapiens
In short: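 Single cells from prostate cancer PDX tumors (collagenase I/III digest); 20000 cells embedded in collagen gel and cultured overnight, then treated or vehicle for 14 days with at least 5 wells per dose. Organoids imaged and counted on day 14; groups compared by Student t test.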

[5] = Tmax in CD-1 mouse at 1 mg/kg,iv administration measured upto 48 hrs by LC-MS/MS analysis; format: ADME, organism-based; conditions: in vivo
In short: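 Male ICR mice (n=3, 6 weeks) given 1 mg/kg i.v. from a 0.5 mg/mL solution in 20% DMSO/16% PEG/4% dextrose in PBS. Tail-vein blood (10 μL) drawn at 2, 5, 15 and 30 min and at 1, 2, 4, 8, 24 and 48 h. Plasma quantified by LC-MS/MS against 0.5–1000 ng/mL calibration standards with QC samples. Parameters from non-compartmental analysis.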

[6] = molecular target: Prostaglandin G/H synthase 1 (Homo sapiens, UniProt P23219); assay: Inhibition of COX1 (unknown origin); format: toxicity
Prostaglandin G/H synthase 1, sequence (P23219 whole entry): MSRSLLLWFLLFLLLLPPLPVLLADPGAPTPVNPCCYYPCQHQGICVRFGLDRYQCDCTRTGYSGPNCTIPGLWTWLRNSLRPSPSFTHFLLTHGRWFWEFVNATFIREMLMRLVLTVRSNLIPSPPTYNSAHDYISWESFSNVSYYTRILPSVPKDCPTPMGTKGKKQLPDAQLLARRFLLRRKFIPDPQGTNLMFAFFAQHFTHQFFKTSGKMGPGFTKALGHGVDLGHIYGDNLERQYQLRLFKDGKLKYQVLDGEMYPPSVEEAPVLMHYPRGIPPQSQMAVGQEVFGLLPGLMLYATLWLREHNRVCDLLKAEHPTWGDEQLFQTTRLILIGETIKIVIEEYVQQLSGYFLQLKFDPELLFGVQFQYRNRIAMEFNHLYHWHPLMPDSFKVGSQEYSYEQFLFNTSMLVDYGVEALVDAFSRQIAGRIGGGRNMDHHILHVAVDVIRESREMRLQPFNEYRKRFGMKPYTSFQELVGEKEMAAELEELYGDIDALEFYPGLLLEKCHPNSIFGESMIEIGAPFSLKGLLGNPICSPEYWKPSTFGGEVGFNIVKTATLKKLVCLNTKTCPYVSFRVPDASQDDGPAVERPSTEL
In short: (§1)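 Tested in a commercial off-target safety screening panel of 78 targets. Values reported as RC50, taken as IC50 except for agonist mode, where RC50 is EC50.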

[7] = system: PANC-1; assay: Cytotoxicity against human PANC-1 cells mediated with siRNA control assessed as inhibition of cell growth incubated for 72 hrs by MTT assay; format: functional, cell-based; conditions: PANC-1, 72 h
In short: (§2)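 PANC-1 cells with stable lentiviral shRNA knockdown of SRC-3 or control shRNA; SRC-3 levels checked by western blot. Cells treated with a dose series for 72 h and viability read by MTT.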

[8] = molecular target: Voltage-gated inwardly rectifying potassium channel KCNH2 (Homo sapiens, UniProt Q12809); assay: Inhibition of hERG transfected in HEK293 cells by patch clamp assay; format: toxicity, cell-based
Voltage-gated inwardly rectifying potassium channel KCNH2, sequence (Q12809 whole entry): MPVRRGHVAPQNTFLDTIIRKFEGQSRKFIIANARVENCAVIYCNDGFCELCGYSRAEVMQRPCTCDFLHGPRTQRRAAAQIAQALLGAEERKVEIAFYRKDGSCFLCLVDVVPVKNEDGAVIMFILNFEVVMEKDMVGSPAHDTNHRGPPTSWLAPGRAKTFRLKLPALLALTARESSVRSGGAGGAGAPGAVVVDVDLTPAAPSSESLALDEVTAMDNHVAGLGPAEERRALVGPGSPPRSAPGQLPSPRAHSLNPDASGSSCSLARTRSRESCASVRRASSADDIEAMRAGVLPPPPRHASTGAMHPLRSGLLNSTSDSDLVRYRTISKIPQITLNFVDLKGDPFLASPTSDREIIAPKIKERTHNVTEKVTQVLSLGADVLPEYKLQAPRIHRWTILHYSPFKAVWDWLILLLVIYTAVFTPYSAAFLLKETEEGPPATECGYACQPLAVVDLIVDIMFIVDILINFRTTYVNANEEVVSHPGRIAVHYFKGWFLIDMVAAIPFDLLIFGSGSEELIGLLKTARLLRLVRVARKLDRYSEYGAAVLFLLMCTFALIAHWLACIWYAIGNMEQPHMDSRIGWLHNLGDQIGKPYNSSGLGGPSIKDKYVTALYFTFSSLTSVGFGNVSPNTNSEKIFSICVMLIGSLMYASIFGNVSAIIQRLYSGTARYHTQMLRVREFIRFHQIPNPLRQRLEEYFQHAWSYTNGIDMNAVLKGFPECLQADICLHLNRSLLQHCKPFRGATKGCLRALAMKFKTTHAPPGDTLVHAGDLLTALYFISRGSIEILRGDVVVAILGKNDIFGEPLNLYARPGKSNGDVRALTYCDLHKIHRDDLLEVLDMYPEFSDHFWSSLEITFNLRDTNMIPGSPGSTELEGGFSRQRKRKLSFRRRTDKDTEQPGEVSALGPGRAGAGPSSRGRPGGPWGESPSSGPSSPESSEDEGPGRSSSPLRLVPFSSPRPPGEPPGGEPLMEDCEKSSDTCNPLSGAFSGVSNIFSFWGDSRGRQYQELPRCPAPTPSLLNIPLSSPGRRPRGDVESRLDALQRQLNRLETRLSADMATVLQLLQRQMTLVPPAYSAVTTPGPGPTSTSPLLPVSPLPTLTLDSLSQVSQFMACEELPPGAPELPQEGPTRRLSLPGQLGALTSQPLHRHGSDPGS

[9] = Antitumor activity against human Panc-1-Luc cells orthotopically xenografted in SCID mouse assessed as reduction in tumor weight at 10 mg/kg,ip administration once daily for 63 days by weighing harvested tumors; conditions: time 63 day
[10] = Cytotoxicity against human MPANC96 cells assessed as inhibition of cell growth incubated for 72 hrs by MTT assay; format: functional, cell-based; conditions: MPANC96, 72 h
In short: (§3)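 Cells seeded and grown to 70–80% confluence, then exposed for 72 h to a titration series (0.2–1000 nM). Viability read by MTT relative to untreated cells, with 6 replicates per concentration. IC50 fitted with a Hill-slope model.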

[11] = Stability in CD-1 mouse plasma at 37.7 micromol/kg,ip administration measured after 22 hrs by LC-MS/MS analysis; format: ADME, cell-free; conditions: at 37.7 µmol/kg
In short: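 Female CD-1 mice (n=3) dosed i.p. at 37.7 μmol/kg (equimolar across compounds). Blood (20 μL) drawn at 0.25, 5 and 22 h and processed to plasma. Drug levels quantified by LC-MS/MS.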

[12] = system: BT-474; assay: Cytotoxicity against human BT-474 cells assessed as inhibition of cell growth incubated for 72 hrs by MTT assay; format: functional, cell-based; conditions: BT-474, 72 h; in short: as §3
[13] = Cytotoxicity against CD-1 mouse Primary hepatocyte assessed as inhibition of cell growth incubated for 72 hrs by MTT assay; format: toxicity, cell-based; conditions: primary hepatocytes
[14] = system: PANC-1; assay: Cytotoxicity against […] SRC-3.2 knockdown human PANC-1 cells assessed as inhibition of cell growth incubated for 72 hrs by MTT assay; format: functional, cell-based; conditions: PANC-1, 72 h; in short: as §2
[15] = molecular target: T1, Prostaglandin G/H synthase 2 (Homo sapiens, UniProt P35354); assay: Inhibition of COX2 (unknown origin); format: toxicity; in short: as §1
T1 sequence (P35354 whole entry): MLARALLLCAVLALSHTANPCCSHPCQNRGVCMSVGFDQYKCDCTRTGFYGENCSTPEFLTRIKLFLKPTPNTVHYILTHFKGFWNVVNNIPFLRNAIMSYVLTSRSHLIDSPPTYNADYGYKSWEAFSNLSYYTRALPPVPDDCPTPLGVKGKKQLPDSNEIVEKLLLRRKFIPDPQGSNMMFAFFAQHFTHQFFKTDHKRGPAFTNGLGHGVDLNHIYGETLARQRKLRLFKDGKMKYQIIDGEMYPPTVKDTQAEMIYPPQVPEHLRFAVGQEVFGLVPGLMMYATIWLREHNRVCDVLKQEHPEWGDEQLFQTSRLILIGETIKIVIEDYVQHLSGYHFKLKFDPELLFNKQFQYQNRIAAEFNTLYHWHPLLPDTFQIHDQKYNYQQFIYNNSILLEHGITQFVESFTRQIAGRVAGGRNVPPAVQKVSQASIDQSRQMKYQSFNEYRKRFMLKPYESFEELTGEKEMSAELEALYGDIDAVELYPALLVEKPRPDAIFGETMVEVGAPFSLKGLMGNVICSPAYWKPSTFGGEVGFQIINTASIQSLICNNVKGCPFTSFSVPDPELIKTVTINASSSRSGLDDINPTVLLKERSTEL

[16] = Toxicity in SCID mouse orthotopically xenografted with human Panc-1-Luc cells assessed as change in body weight at 10 mg/kg,ip administration once daily for 63 days; format: organism-based; conditions: in vivo, 1512 h, time 63 day
In short: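 Male SCID mice (8 weeks) received orthotopic pancreatic implants of Panc-1-Luc cells (0.5×10^6 per mouse). Mice randomized by luciferase imaging (n=5 per group). From day 8, dosed 10 mg/kg i.p. or solvent vehicle once daily. Body weight recorded weekly; mice euthanized at day 63.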

[17] = system: Panc-1-Luc; assay: Antitumor activity against human Panc-1-Luc cells orthotopically xenografted in SCID mouse assessed as reduction in tumor growth at 10 mg/kg,ip administration once daily for 63 days; format: functional, organism-based; conditions: time 63.0 day
In short: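 Panc-1-Luc cells (0.5×10^6) implanted orthotopically in pancreas of male SCID mice (8 weeks). Mice randomized by luciferase imaging (n = 5/group); from day 8 given 10 mg/kg or vehicle daily. Tumor measured weekly by luciferase imaging and calipers (length × width²/2), body weight weekly; tumors harvested at day 63.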

[18] = molecular target: 5-hydroxytryptamine receptor 2B (Homo sapiens, UniProt P41595); assay: Antagonist activity at HTR2B (unknown origin) by calcium flux assay; format: toxicity; in short: as §1
5-hydroxytryptamine receptor 2B, sequence (P41595 whole entry): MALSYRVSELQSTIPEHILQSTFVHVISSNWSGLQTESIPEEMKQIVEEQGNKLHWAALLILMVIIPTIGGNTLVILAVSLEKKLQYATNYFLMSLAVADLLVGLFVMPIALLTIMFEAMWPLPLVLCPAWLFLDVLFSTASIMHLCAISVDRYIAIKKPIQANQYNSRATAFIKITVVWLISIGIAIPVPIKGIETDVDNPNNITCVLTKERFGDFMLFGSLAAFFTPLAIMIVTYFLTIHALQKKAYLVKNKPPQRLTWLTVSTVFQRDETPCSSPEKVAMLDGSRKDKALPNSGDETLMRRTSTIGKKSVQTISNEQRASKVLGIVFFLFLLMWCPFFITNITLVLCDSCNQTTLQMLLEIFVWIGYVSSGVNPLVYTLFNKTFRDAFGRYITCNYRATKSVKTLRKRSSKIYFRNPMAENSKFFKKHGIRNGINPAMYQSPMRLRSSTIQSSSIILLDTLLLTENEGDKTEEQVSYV

## C/C(=N\N=c1/[nH]c2cc(F)c(F)cc2n1C)c1ccc(F)cn1
[1]
  t1/2: 14.3 h
[2]
  t1/2: 22.5 h
[3]
  F: 24.6%
[4]
  Activity: Active
[5]
  Tmax: 1.98 min
[6]
  IC50: 3100 nM
[7]
  IC50: 25.2 nM
[8]
  IC50: 1130 nM
[9]
  Activity: 0.22 g
[10]
  IC50: 28 nM
[11]
  Stability: Stable
[12]
  IC50: 0.8 nM
[13]
  IC50 at 72 h: > 1000 nM
[14]
  IC50: 119 nM
[15]
  IC50: 3000 nM
[16]
  Activity: Non-Toxic
[17]
  Activity: Active
[18]
  IC50: 4100 nM
